{
  "source": "paper PMC9934531",
  "about": "(bioRxiv, 2023)",
  "key": {"[1]": {"molecular_target": "hydrophobic patch of cNTnC in the presence of cTnIsp", "settings": "cited from earlier work"}, "[2]": {"tested_on": "slow skeletal muscle (soleus) fibers", "assay": "Calcium sensitivity of force generation in slow skeletal muscle", "type": "cell-based, rat", "settings": "20 μM compound", "in_short": "(§1)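 Four male Sprague Dawley rats (7–9 months); cardiac trabeculae (n=10) and soleus fibers (n=10), soleus fibers typed slow by SDS-PAGE. Force measured in activating solutions of graded pCa, first without then with 20 μM test compound. pCa50 taken from force–pCa curve fits, and the with/without difference was analysed per preparation by paired Student's t-test. Maximal force was the mean of pCa 4.0 activations (every third; n=6), without then with compound.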"}, "[3]": {"tested_on": "cardiac trabeculae", "assay": "Calcium sensitivity of force generation in isolated cardiac trabeculae", "type": "cell-based, rat", "settings": "20 μM compound", "in_short": "as §1"}},
  "note": "Like-named read-outs stand apart in the source and are kept apart here.",
  "data": [
    {"smiles": "CN1CCN(CCCN2c3ccccc3Sc3ccc(C(F)(F)F)cc32)CC1", "note": "[TFP, trifluoperazine]", "values": [
      {"measurement": "Kd", "setting": "[1]", "value": "110 ± 20", "unit": "µM"}
    ]},
    {"smiles": "C[C@@H]1CC(=O)NN=C1c1ccc(NN=C(C#N)C#N)cc1", "note": "[levosimendan]", "values": [
      {"measurement": "Kd", "setting": "[1]", "value": "~700", "unit": "µM"}
    ]},
    {"smiles": "O=C(CSc1nc(-c2ccccc2)c(-c2ccccc2)[nH]1)Nc1nccs1", "note": "[Compound 7930079, 2-[(4,5-diphenyl-1H-imidazol-2-yl)thio]-N-1,3-thiazol-2-ylacetamide]", "values": [
      {"measurement": "effect on average maximal force generation", "setting": "[2]; pCa 4.0, slow fibers, P=0.39", "value": "no effect"},
      {"measurement": "shift of force/pCa curve to higher sensitivity (ΔpCa50)", "setting": "[2]; rat slow fibers, n=10, P<.01", "value": "0.20 ± 0.03", "unit": "pCa unit"},
      {"measurement": "Kd", "setting": "[1]; read-out: apparent experimental binding affinity", "value": "1.45 ± 0.09", "unit": "µM"},
      {"measurement": "decrease in average maximal force", "setting": "[3]; pCa 4.0, cardiac trabeculae, P=0.001", "value": 8, "unit": "%"},
      {"measurement": "shift of force/pCa curve to higher sensitivity (ΔpCa50)", "setting": "[3]; rat cardiac trabeculae, n=10, P<.01", "value": "0.05 ± 0.04", "unit": "pCa unit"}
    ]},
    {"smiles": "CC(C)COCC(CN(Cc1ccccc1)c1ccccc1)N1CCCC1", "note": "(centres unmarked) [bepridil]", "values": [
      {"measurement": "Kd", "setting": "[1]", "value": "380 ± 60", "unit": "µM"}
    ]}
  ]
}
